The source made the active and inactive calls. No cut-off for these calls is given here.
Columns and labels:
Plasmodium falciparum [1] = assay: Antiplasmodial activity against chloroquine-susceptible Plasmodium falciparum NF54 infected in human erythrocytes assessed as inhibition of [3H]hypoxanthine uptake after 48 hrs; type: functional, organism-based
Procedure, shortened: (§1)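 Asynchronous ring-stage cultures in human A Rh+ erythrocytes (RPMI 1640, HEPES, NaHCO3, hypoxanthine, 0.5% Albumax II, 5% CO2, 37 C), 1% parasitemia; top final drug concentration 30 μM. After 24 h, [3H]-hypoxanthine (0.2 μCi/well) added, further 48 h incubation; plates freeze-thawed, harvested, uptake counted; IC50 calculated.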

Plasmodium falciparum [2] = assay: Antiplasmodial activity against chloroquine, pyrimethamine, cycloguanil-resistant Plasmodium falciparum K1 infected in human erythrocytes assessed as inhibition of [3H]hypoxanthine uptake after 48 hrs; type: functional, organism-based; procedure, shortened: as §1
Plasmodium falciparum [3] = assay: Antiplasmodial activity against chloroquine-resistant Plasmodium falciparum Dd2 infected in human erythrocytes assessed as inhibition of [3H]hypoxanthine uptake after 48 hrs; type: functional, organism-based
Procedure, shortened: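 Ring-stage infected erythrocytes (0.5% parasitemia, 2.5% hematocrit) exposed to compounds 48 h, then radioactive hypoxanthine 24 h; radioactivity in precipitable material taken as proliferation index for IC50.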

Plasmodium falciparum [4] = assay: Antiplasmodial activity against chloroquine-susceptible Plasmodium falciparum 3D7 infected in human erythrocytes assessed as inhibition of [3H]hypoxanthine uptake after 48 hrs; type: functional, organism-based
Procedure, shortened: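 Culture in RPMI 1640 with 10% human serum, 25 mM HEPES, 25 mM NaHCO3, A-positive blood, 10% O2/5% CO2/85% N2, 37 C. Isotopic microtest: 0.5% parasitemia, 1.5% hematocrit, 1 μCi tritiated hypoxanthine at time zero, 48 h; freeze-thaw lysis, filter harvest, scintillation count. IC50 = 50% uptake versus drug-free control, nonlinear regression of log dose-response curves.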

Plasmodium falciparum [5] = assay: Antiplasmodial activity against chloroquine-susceptible Plasmodium falciparum D6 infected in human erythrocytes assessed as inhibition of [3H]hypoxanthine uptake after 48 hrs; type: functional, organism-based
Procedure, shortened: (§2)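 Strains were cultured in A-positive human blood in RPMI 1640 with 10% human serum, 25 mM HEPES and 25 mM NaHCO3, under 10% O2/5% CO2/85% N2 at 37 °C. Microtests used 0.5% parasitemia and 1.5% hematocrit. Tritiated hypoxanthine (1 μCi/well) was added at time zero, then 48 h incubation, freeze-thaw, harvest and scintillation counting. IC50 was taken by nonlinear regression against drug-free controls.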

Plasmodium falciparum [6] = assay: Antiplasmodial activity against chloroquine-susceptible Plasmodium falciparum 8425 infected in human erythrocytes assessed as inhibition of [3H]hypoxanthine uptake after 48 hrs; type: functional, organism-based; procedure, shortened: as §2
Plasmodium falciparum [7] = assay: Antiplasmodial activity against chloroquine-susceptible Plasmodium falciparum Voll infected in human erythrocytes assessed as inhibition of [3H]hypoxanthine uptake after 48 hrs; type: functional, organism-based; procedure, shortened: as §2
Plasmodium falciparum [8] = assay: Antiplasmodial activity against chloroquine-susceptible Plasmodium falciparum L1 infected in human erythrocytes assessed as inhibition of [3H]hypoxanthine uptake after 48 hrs; type: functional, organism-based; procedure, shortened: as §2
Plasmodium falciparum [9] = assay: Antiplasmodial activity against chloroquine-susceptible Plasmodium falciparum PA infected in human erythrocytes assessed as inhibition of [3H]hypoxanthine uptake after 48 hrs; type: functional, organism-based; procedure, shortened: as §2
Plasmodium falciparum [10] = assay: Antiplasmodial activity against chloroquine-susceptible Plasmodium falciparum Bres infected in human erythrocytes assessed as inhibition of [3H]hypoxanthine uptake after 48 hrs; type: functional, organism-based; procedure, shortened: as §2
Plasmodium falciparum [11] = assay: Antiplasmodial activity against chloroquine-susceptible Plasmodium falciparum FCR3 infected in human erythrocytes assessed as inhibition of [3H]hypoxanthine uptake after 48 hrs; type: functional, organism-based; procedure, shortened: as §2
Plasmodium falciparum [12] = assay: Antiplasmodial activity against chloroquine-susceptible Plasmodium falciparum W2 infected in human erythrocytes assessed as inhibition of [3H]hypoxanthine uptake after 48 hrs; type: functional, organism-based; procedure, shortened: as §2
Plasmodium falciparum [13] = assay: Antiplasmodial activity against chloroquine-susceptible Plasmodium falciparum K2 infected in human erythrocytes assessed as inhibition of [3H]hypoxanthine uptake after 48 hrs; type: functional, organism-based; procedure, shortened: as §2
Plasmodium falciparum [14] = assay: Antiplasmodial activity against chloroquine-susceptible Plasmodium falciparum K14 infected in human erythrocytes assessed as inhibition of [3H]hypoxanthine uptake after 48 hrs; type: functional, organism-based; procedure, shortened: as §2
Plasmodium falciparum [15] = assay: Antiplasmodial activity against chloroquine-susceptible Plasmodium falciparum FCM29 infected in human erythrocytes assessed as inhibition of [3H]hypoxanthine uptake after 48 hrs; type: functional, organism-based; procedure, shortened: as §2
MRC5 = assay: Cytotoxicity against human MRC5 after 3 days; type: cell-based; conditions: MRC5, 72 h
Procedure, shortened: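 MRC-5SV2 cells were grown in Earle's MEM with 5% FCSi and plated at about 10^4 cells/well. After 3 days of incubation, viability was read fluorimetrically with resazurin (ex 550/em 590 nm). Growth reduction was expressed relative to untreated control wells, and CC50 was derived.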

NCH89 = assay: Antiproliferative activity against human carmustine-resistant NCH-89 cells assessed as BrdU incorporation after 48 hrs; type: functional, cell-based; conditions: NCH89, 48 h
Procedure, shortened: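 NCH89 glioblastoma cells were seeded at 7 × 10^3 cells/well in replicate wells for 24 h. Compound was then added at 0.1-100 μM. After 48 h, BrdU was added at 100 μM final, and incorporation was detected with a BrdU labeling/detection kit.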

Nucleic Acid [16] = assay: Binding affinity to pUC18 DNA at pH 7.5 by UV-Vis spectrophotometry analysis; type: nucleic-acid assay
Procedure, shortened: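 A 10 μM drug solution was titrated at room temperature with linearized pUC18 DNA (50% AT), 0.1-50 μM base pairs final. Buffer was TE (10 mM Tris-HCl, 0.1 mM EDTA) with 5 mM NaCl, ionic strength 12 mM. UV-Vis absorption spectra were recorded at 220-380 nm. Kd = DNA concentration at which half the drug is bound.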

Nucleic Acid [17] = assay: Binding affinity to pUC18 DNA at pH 7.5 by spectrofluorimetry analysis; type: nucleic-acid assay
Procedure, shortened: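 A 1-10 μM drug solution was titrated at room temperature with linearized pUC18 DNA (50% AT), 0.1-50 μM base pairs final, in TE buffer with 5 mM NaCl (ionic strength 12 mM). Fluorescence used excitation at 320 nm and emission at 340-500 nm, corrected for buffer and instrument response. Kd = DNA concentration giving half-bound drug.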

Nucleic Acid [18] = assay: Binding affinity to pUC18 DNA containing 50% AT assessed as maximum melting temperature at 1 uM by spectrophotometry analysis; type: nucleic-acid assay
Procedure, shortened: (§3)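 Drug at 1 μM was mixed with DNA at 15 μM base pairs (15:1 bp:drug) in TE with 5 mM NaCl. Absorbance at 260 nm was recorded from 30-97 °C at 0.5 °C/min, with readings every 0.5 °C. Curves were normalized, smoothed and differentiated. Tmmax = derivative peak maximum; Tmint = middle of the integrated area; Tm1/2 = middle of the peak at half height.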

Nucleic Acid [19] = assay: Binding affinity to pUC18 DNA containing 50% AT assessed as middle of the peak at half height melting temperature at 1 uM by spectrophotometry analysis; type: nucleic-acid assay; procedure, shortened: as §3
Nucleic Acid [20] = assay: Binding affinity to pUC18 DNA containing 50% AT assessed as middle of the integrated surface melting temperature at 1 uM by spectrophotometry analysis; type: nucleic-acid assay; procedure, shortened: as §3
Nucleic Acid [21] = assay: Binding affinity to polydAdT DNA containing 100% AT assessed as maximum melting temperature at 1 uM by spectrophotometry analysis; type: nucleic-acid assay; procedure, shortened: as §3
Nucleic Acid [22] = assay: Binding affinity to polydAdT DNA containing 100% AT assessed as middle of the peak at half height melting temperature at 1 uM by spectrophotometry analysis; type: nucleic-acid assay; procedure, shortened: as §3
Nucleic Acid [23] = assay: Binding affinity to polydAdT DNA containing 100% AT assessed as middle of the integrated surface melting temperature at 1 uM by spectrophotometry analysis; type: nucleic-acid assay; procedure, shortened: as §3
Mus musculus [24] = assay: Toxicity in Plasmodium berghei ANKA-infected CD1 mice (Mus musculus) assessed as mortality at 30 mg/kg, intraperitoneally; type: organism-based; set-up: dose 30 mg/kg, route intraperitoneal; conditions: in vivo, ip
Procedure, shortened: (§4)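 Peters 4-day suppressive test, P. berghei ANKA: 18-20 g mice infected iv with 2 × 10^6 parasitized red cells day 0; compounds freshly made in 10% DMSO in sterile PBS, given ip from 2 h postinfection and on days 1-3; daily dose 30 mg/kg or 50 mg/kg; deaths recorded.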

Mus musculus [25] = assay: Toxicity in ip dosed Swiss mouse assessed as mortality at 30 mg/kg, ip; type: organism-based; set-up: dose 30 mg/kg, route intraperitoneal; conditions: in vivo; procedure, shortened: as §4
Plasmodium berghei = assay: Antiplasmodial activity against Plasmodium berghei ANKA infected in Swiss mice (Mus musculus) assessed as reduction of parasitaemia at 30 mg/kg, intraperitoneally; type: functional, organism-based; set-up: dose 30 mg/kg
Procedure, shortened: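 Swiss mice (18-20 g) infected intravenously on day 0 with 2 × 10^6 P. berghei ANKA parasitized red cells. Compound was freshly prepared in 10% DMSO in sterile PBS and given ip, first 2 h postinfection, then on days +1-3 (4-day suppressive test). On day +4, parasitemia was counted microscopically on Giemsa-stained tail-blood films.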

| Compound | IC50 (Plasmodium falciparum [4]) [nM] | IC90 (Plasmodium falciparum [4]) [nM] | IC50 (Plasmodium falciparum [5]) [nM] | IC90 (Plasmodium falciparum [5]) [nM] | IC50 (Plasmodium falciparum [6]) [nM] | IC90 (Plasmodium falciparum [6]) [nM] | IC50 (Plasmodium falciparum [7]) [nM] | IC90 (Plasmodium falciparum [7]) [nM] | IC50 (Plasmodium falciparum [8]) [nM] | IC90 (Plasmodium falciparum [8]) [nM] | IC50 (Plasmodium falciparum [9]) [nM] | IC90 (Plasmodium falciparum [9]) [nM] | IC50 (Plasmodium falciparum [10]) [nM] | IC90 (Plasmodium falciparum [10]) [nM] | IC50 (Plasmodium falciparum [11]) [nM] | IC90 (Plasmodium falciparum [11]) [nM] | IC50 (Plasmodium falciparum [12]) [nM] | IC90 (Plasmodium falciparum [12]) [nM] | IC50 (Plasmodium falciparum [13]) [nM] | IC90 (Plasmodium falciparum [13]) [nM] | further results |
| --- | --- | --- | --- | --- | --- | --- | --- | --- | --- | --- | --- | --- | --- | --- | --- | --- | --- | --- | --- | --- | --- |
| CC(C)NCCNc1ccnc2cc(Cl)ccc12 | 35.2 | 65.6 | 35.6 | 67.8 | 29 | 59.4 | 63.7 | 135 | 63.2 | 132 | 64 | 107 | 129 | 218 | 86.1 | 164 | 169 | 320 | 130 | 285 | IC50 (Plasmodium falciparum [1]): 8.9 nM; IC50 (Plasmodium falciparum [2]): 47.4 nM; IC50 (Plasmodium falciparum [3]): 22.6 nM; IC50 (Plasmodium falciparum [14]): 171 nM; IC90 (Plasmodium falciparum [14]): 316 nM; IC50 (Plasmodium falciparum [15]): 239 nM; IC90 (Plasmodium falciparum [15]): 369 nM; IC50 (MRC5): 64000 nM; IC50 (NCH89): 30400 nM; Kd (Nucleic Acid [16]): 17500 nM; Kd (Nucleic Acid [17]): 8000 nM; Tm (Nucleic Acid [18]): 73 °C; Tm (Nucleic Acid [19]): 74.5 °C; Tm (Nucleic Acid [20]): 73.9 °C; Tm (Nucleic Acid [21]): 46.6 °C; Tm (Nucleic Acid [22]): 46.5 °C; Tm (Nucleic Acid [23]): 46.5 °C |
| CCNCc1cc(Nc2ccnc3cc(Cl)ccc23)ccc1O [DESETHYL AMODIAQUINE] | 19.5 | 31.4 | 17.5 | 37 | 26.4 | 41.4 | 77.5 | 113 | 86.1 | 125 | 72.8 | 106 | 100 | 143 | 79.1 | 130 | 146 | 202 | 91.2 | 144 | IC50 (Plasmodium falciparum [14]): 160 nM; IC90 (Plasmodium falciparum [14]): 220 nM; IC50 (Plasmodium falciparum [15]): 318 nM; IC90 (Plasmodium falciparum [15]): 407 nM |
| C=C[C@H]1CN2CC[C@H]1C[C@H]2[C@H](O)c1ccnc2ccc(OC)cc12 [QUININE] | 104 | 597 | 61.8 | 464 | 130 | 390 | 422 | 843 | 531 | 995 | 627 | 1110 | 689 | 614 | 665 | 1110 | 684 | 1250 | 619 | 1510 | IC50 (Plasmodium falciparum [14]): 496 nM; IC90 (Plasmodium falciparum [14]): 1640 nM; IC90 (Plasmodium falciparum [15]): 1200 nM |
| CN(C)CCC(NCCNc1ccnc2cc(Cl)ccc12)c1ccccc1 (centres undefined) | 8.1 | 14.4 | 12.2 | 16.7 | 8.8 | 16.9 | 65.2 | 144 | 61.7 | 177 | 161 | 318 | 158 | 310 | 64.4 | 196 | 99.8 | 260 | 87.1 | 247 | IC50 (Plasmodium falciparum [1]): 7.1 nM; IC50 (Plasmodium falciparum [2]): 61.9 nM; IC50 (Plasmodium falciparum [3]): 25.6 nM; IC50 (Plasmodium falciparum [14]): 129 nM; IC90 (Plasmodium falciparum [14]): 267 nM; IC50 (Plasmodium falciparum [15]): 244 nM; IC90 (Plasmodium falciparum [15]): 376 nM; IC50 (MRC5): 27000 nM; Activity (Mus musculus [24]): Toxic; Activity (Mus musculus [25]): Toxic; Activity (Plasmodium berghei): Active; IC50 (NCH89): 7300 nM; Kd (Nucleic Acid [16]): 7000 nM; Kd (Nucleic Acid [17]): 8000 nM; Tm (Nucleic Acid [18]): 74.4 °C; Tm (Nucleic Acid [19]): 76.5 °C; Tm (Nucleic Acid [20]): 75.5 °C; Tm (Nucleic Acid [21]): 46.8 °C; Tm (Nucleic Acid [22]): 47.4 °C; Tm (Nucleic Acid [23]): 47.1 °C |

Reference: ChEMBL document CHEMBL1157095, “Antimalarial versus cytotoxic properties of dual drugs derived from 4-aminoquinolines and Mannich bases: interaction with DNA” (J Med Chem, 2010)
